Sampled rows, rich in hits. Any-hit rate of the full collection: about 2.3%.
Calb FLC: affects C. albicans growth with fluconazole; C. albicans CaCi-2 (fluconazole-resistant clinical isolate) + fluconazole, Alamar Blue growth, 48 h; growth inhibition, % (no concentration beside the values); actives 0.57% (n = 300,000); AID 1979;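 active = growth inhibition above about 58% in most replicates, limit read from the data, passing the limit was not always enough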;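 note: all wells also contain fluconazole at 8 µg/ml as a sub-toxic cotreatment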
HGIII-sPLA2 inh: Inhibits HGIII-sPLA2 liposome hydrolysis, primary screen | AID 743126 | Q9NZ20 | actives 0.56% (n = 370,000) | QFRET BODIPY PC-A2 liposome hydrolysis, fluorescence | inhibition, % at 12.2 µM;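 active = inhibition above mean plus 3 SD of compounds lying within the high and low control bounds, cut at about 19% in these data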
SKKanGAS inh: blocks kanamycin growth of S. pyogenes SKKanGAS strain; BacTiter-Glo, 6 h; inhibition, % at 7.5 µM; actives 1.3% (n = 300,000); AID 1662;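 active = mean replicate score, as percent of positive control median, at least 50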;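 note: strain carries kanamycin resistance gene driven by streptokinase promoter and grows in 40 µg/ml kanamycin; loss of luminescence reflects streptokinase promoter inhibition or plain growth inhibition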
ASAP1 GAP inh: ASAP1 ArfGAP inhibition | Q9ULH1 | ASAP1-stimulated ARF1 GTP hydrolysis, GDP FP detection | inhibition, % at 16.5 µM | actives 0.19% (n = 360,000); in the data active = inhibition above about 25%
Target sequence (Q9ULH1 325-724 limits assumed): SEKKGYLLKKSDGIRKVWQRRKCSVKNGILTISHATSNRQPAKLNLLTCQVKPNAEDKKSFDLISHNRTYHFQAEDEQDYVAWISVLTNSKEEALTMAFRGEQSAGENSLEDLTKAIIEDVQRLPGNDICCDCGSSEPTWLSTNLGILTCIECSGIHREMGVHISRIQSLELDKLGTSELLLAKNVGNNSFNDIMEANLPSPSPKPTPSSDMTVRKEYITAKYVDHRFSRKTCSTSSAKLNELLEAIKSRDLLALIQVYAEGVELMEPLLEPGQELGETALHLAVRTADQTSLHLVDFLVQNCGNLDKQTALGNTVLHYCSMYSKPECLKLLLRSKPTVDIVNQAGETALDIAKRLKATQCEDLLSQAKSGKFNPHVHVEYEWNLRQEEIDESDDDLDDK
ARFGAP1 inh: rat ARFGAP1 inhibition | inhibition, % at 16.5 µM | actives 0.26% (n = 360,000) | Q62848 | AID 651572 | Arfgap1-stimulated ARF1 GTP hydrolysis, GDP FP detection;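 active = inhibition above a per-plate limit, mean inhibition of low control wells plus 3 SD, cut at about 25% in these data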
Target sequence (Q62848 1-136 limits assumed): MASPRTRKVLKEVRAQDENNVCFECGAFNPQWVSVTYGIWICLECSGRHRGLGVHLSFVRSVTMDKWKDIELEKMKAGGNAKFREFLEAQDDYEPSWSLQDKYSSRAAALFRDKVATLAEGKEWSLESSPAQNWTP
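Assay system: Rat Arfgap1 GAP domain (His6, aa 1-136), purified enzyme | Buffer or medium: HEPES 25 mM pH 7.5, NaCl 150 mM, MgCl2, DTT | Schedule: GTP hydrolysis reaction 2 h at 25 °C | Signal: FP of antibody-bound GDP Alexa 633 tracer, ex 620/em 688 nm | Measure: Percent inhibition of Arfgap1-stimulated GTP hydrolysis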
Numbers stand for hits; . = inactive; ? = inconclusive; / = no result shown.

SMILES	Calb FLC	HGIII-sPLA2 inh	SKKanGAS inh	ASAP1 GAP inh	ARFGAP1 inh
Cc1ccc(C2CCC3(CCC(=O)N3CCOC(=O)Nc3cccc(C#N)c3)CC2)cc1 (centres undefined)	/	.	/	/	/
CC(C)(C)N(Cc1ccccc1)C(=O)COc1cccnc1[N+](=O)[O-]	.	.	51.7	.	.
CC(=O)Nc1ccc(N=Cc2c(O)ccc3ccccc23)cc1	.	.	.	.	.
CCOC(=O)[C@]12CCCC=C1N(Cc1ccc(OC)cc1)C(=O)[C@@H]2CC(=O)NCc1ccc(OC)c(OC)c1	/	.	/	/	/
O=c1cc(Nc2cccc(Br)c2)[nH]c(=O)[nH]1	.	.	.	.	.
Cc1ccccc1CN1CCCCC(NC(=O)c2cccc([N+](=O)[O-])c2)C1=O (centres undefined)	/	.	/	/	/
Cc1nn(-c2ccccc2)c(C)c1/C=N/NC(=O)c1cc(-c2ccc(Br)s2)[nH]n1	.	.	51	.	.
CC(=O)Nc1sc(NC(=O)c2ccc([N+](=O)[O-])cc2)nc1-c1cccs1	.	.	55.8	.	.
O=C1c2ccc3c4c(ccc(c24)C(=O)N1c1cccc(O)c1)C(=O)N(c1cccc(O)c1)C3=O	.	.	65.0	.	.
CCC(=O)N1Cc2cc(C(=O)NCC(F)(F)F)nc(-c3cccc(-c4cncnc4)c3)c2[C@@H]1CCO	/	.	/	.	.
O=C(NNc1nc2c(F)cccc2s1)C1COc2ccccc2O1 (centres undefined)	.	.	.	.	.
Cc1[nH]n(-c2ncc(-c3ccccc3)s2)c(=O)c1C(c1ccc(Br)cc1)C(C#N)C#N (centres undefined)	.	.	86	.	.
Fc1ccc2c(c1)C(c1ccncc1)=NNC(c1cccnc1)=N2	81	.	.	.	.
Cc1cccc(C2CC3(CC(C)(C)NC(=S)N3)Oc3cc(O)ccc32)c1 (centres undefined)	79.5	.	.	.	.
Cc1nn(-c2ccccc2)c(C)c1-c1cc(C(=O)N/N=C/c2ccc(O)cc2)[nH]n1	.	.	.	.	.
COc1ccc(-c2csc(NC(=O)c3ccccc3NS(=O)(=O)c3ccc(C)cc3)n2)cc1	.	.	54	.	.
COc1cnc(-c2ccccn2)nc1Sc1ccc(F)cc1	?	.	56	.	.
O=C(CSCC(=O)Nc1ccccc1)N/N=C/c1c(O)ccc2ccccc12	113.3	.	.	.	.
COc1ccc(NC(=S)NC(NC(=O)c2cccc(C)c2)C(Cl)(Cl)Cl)c([N+](=O)[O-])c1 (centres undefined)	/	.	/	.	.
CC(NC(=O)CC1CCCCC1)c1ccccc1 (centres undefined)	.	.	.	.	.
Cc1cc(Oc2ccccc2)nc(-c2ccccc2O)n1	104	.	.	.	.
Cc1cc(C)cc(NC(=O)C(OC(=O)c2ccc(NC(=O)CC#N)cc2)c2ccccc2)c1 (centres undefined)	.	.	57	.	.
COc1ccccc1C1c2c(ncn(-c3ccccc3)c2=N)Oc2ccc3ccccc3c21 (centres undefined)	/	.	/	/	/
Cc1ccc(Cc2cnc(N3C(=N)SC(c4ccccc4)C3=O)s2)cc1 (centres undefined)	.	.	104	.	.
Cc1nc(SCC(=O)NC(=O)NCCC(C)C)c2c(-c3cccs3)csc2n1	.	.	.	.	.
SMILES	Calb FLC	HGIII-sPLA2 inh	SKKanGAS inh	ASAP1 GAP inh	ARFGAP1 inh
Cc1cnn(-c2nc(-c3ccccc3)cc(-c3ccccc3)n2)c1	.	.	76	.	.
CC(CCN1CCC(C(O)(c2ccccc2)c2ccccc2)CC1)Oc1cccc(F)c1 (centres undefined)	/	.	/	/	/
COc1cccc(-c2ccc3c(c2)O[C@@H](CN(C)Cc2cncnc2)[C@@H](C)CN([C@H](C)CO)S3(=O)=O)c1	/	.	/	.	.
Cc1c(C(=O)N/N=C/c2ccccc2Cl)[nH][nH]c1=O	/	.	/	/	/
CC(C)(C)C(=O)NC1CCCCN(Cc2cccc(C(F)(F)F)c2)C1=O (centres undefined)	/	.	/	/	/
Cc1cccc(C(=O)Oc2cc(C)[nH]c(=O)c2[N+](=O)[O-])c1	.	.	.	.	.
O=Nc1c(O)n(Cc2cccc(Cl)c2)c2ccccc12	84	.	.	.	.
CCCCNC(=O)C[C@H]1C(=O)N(Cc2ccc(OC)cc2)C2=CCCCC[C@@]21C(=O)OC	/	.	/	/	/
NC1=NC[C@H](Cc2ccc(O)cc2)N1CCC12CC3CC(CC(C3)C1)C2	106	.	.	.	.
C=CCn1c(NC(=O)c2ccc(Br)o2)c(C(=O)OCC)sc1=S	93	.	.	.	.
CCOC(=O)[C@]12CCCCC/C=C\1N(CCc1ccc(Cl)cc1)C(=O)[C@H]2CC(=O)NCC1CCCCC1	/	.	/	/	/
CC(C)(O)c1ccccc1CC[C@@H](SCC1(CC(=O)O)CC1)c1cccc(/C=C/c2ccc3ccc(Cl)cc3n2)c1	/	/	105	/	/
O=C(O)Cn1cc(CN2CCOCC2)c2ccccc21	.	.	.	.	.
C[C@H]1[C@@H](OC(=O)NCc2ccco2)CC[C@@]23CCCN2C(=O)CCC[C@@H]13	/	.	/	/	/
COC(=O)c1ccc(/C=C/c2ccc3cccc(OC)c3n2)cc1	.	.	?	.	.
CC(C)(Cc1ccc(O)cc1)NC(=O)CC(=O)N=Nc1c(O)[nH]c2ccc(Br)cc12	.	.	.	.	.
CC(C)Oc1ccc(C(=O)Nc2nnc(C3=COCCO3)o2)cc1	.	.	73	.	.
O=C(CSC1CCc2ccccc21)NNC(=O)Nc1ccc(Cl)cc1 (centres undefined)	/	.	/	.	.
O=C1NC(c2ccccc2)(c2ccccc2)C(=O)N1CNc1ccccn1	/	.	/	.	.
Cc1nnc(NC(=O)CSc2ncnc3c2cnn3-c2ccccc2C)s1	85	.	.	.	.
Oc1ccccc1-c1nc(NCc2ccco2)c2ccccc2n1	.	.	.	.	.
Cc1ccc(S(=O)(=O)Nc2cccc3ncccc23)s1	.	/	71.0	/	/
Fc1ccc2c(c1)C1C=CCC1C(c1cc3c(cc1Br)OCO3)N2 (centres undefined)	.	.	73	.	.
Cc1ccc(-c2cc(C(=O)Nc3ccc(S(=O)(=O)Nc4cc(C)on4)cc3)c3ccccc3n2)c(C)c1	.	.	54	.	.
CC(C)[C@H](N)C(=O)N[C@H](C(=O)N1CCC2CCN(Cc3ccccc3)CC21)C(C)C (some centres undefined)	/	.	/	.	.
SMILES	Calb FLC	HGIII-sPLA2 inh	SKKanGAS inh	ASAP1 GAP inh	ARFGAP1 inh
CC1(c2ccccc2)CC(C)(C)N2C(=O)/C(=C3\SC(=S)NC3=O)c3cccc1c32 (centres undefined)	.	.	113.9	.	.
CN(Cc1ccc(N(C)C)cc1)C(=O)c1cc2ccccc2o1	.	.	60	.	.
S=C(NCCN(C1CCCCC1)C1CCCC1)Nc1cccc(Cl)c1	.	.	.	.	.
O=C(C1CCCN1S(=O)(=O)c1ccc([N+](=O)[O-])cc1)N1CCc2ccccc2C1 (centres undefined)	/	.	/	/	/
O=S(=O)(Nc1nc(-c2ccccc2)cs1)c1cc(Cl)ccc1Cl	96	.	.	.	.
CC(=O)N(C)c1ccc(NC(=O)Nc2ccccc2C)cc1	.	.	.	.	.

Compound activity from PubChem BioAssay.
